Drawing on ChEMBL document CHEMBL5653631, “A Potent and Selective ULK1 Inhibitor Suppresses Autophagy and Sensitizes Cancer Cells to Nutrient Stress” (iScience, 2018), this text covers inhibition and fold change (FC) for three compounds.

The target in test [1] is T1, Protein kinase C zeta type (Homo sapiens) (UniProt Q05513).
T1 sequence (whole entry): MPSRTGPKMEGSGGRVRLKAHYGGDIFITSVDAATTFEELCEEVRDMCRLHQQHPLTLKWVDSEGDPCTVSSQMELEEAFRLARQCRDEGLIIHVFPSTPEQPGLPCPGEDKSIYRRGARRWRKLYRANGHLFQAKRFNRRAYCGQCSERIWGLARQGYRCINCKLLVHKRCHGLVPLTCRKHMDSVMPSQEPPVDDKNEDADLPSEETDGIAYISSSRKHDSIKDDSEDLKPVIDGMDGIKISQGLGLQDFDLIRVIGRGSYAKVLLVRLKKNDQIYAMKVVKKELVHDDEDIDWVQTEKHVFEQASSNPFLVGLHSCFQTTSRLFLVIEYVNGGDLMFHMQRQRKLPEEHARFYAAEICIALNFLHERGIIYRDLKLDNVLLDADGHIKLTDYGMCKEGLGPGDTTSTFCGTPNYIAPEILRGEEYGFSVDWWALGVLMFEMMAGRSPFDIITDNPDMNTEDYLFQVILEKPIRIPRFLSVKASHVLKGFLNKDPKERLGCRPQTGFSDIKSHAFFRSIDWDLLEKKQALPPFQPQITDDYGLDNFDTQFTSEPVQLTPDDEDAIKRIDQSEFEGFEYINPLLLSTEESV
Put plainly: Inhibition of human recombinant PKCz at 40 nM in presence of ATP by radiometric assay relative to control.

Test [2] has as its target Homeodomain-interacting protein kinase 3 (Homo sapiens) (UniProt Q9H422). As to the kind of experiment: Inhibition of human recombinant HIPK3 at 500 nM in presence of ATP by radiometric assay relative to control.
In test [3] the target is Cyclin-dependent kinase-like 1 (Homo sapiens) (UniProt Q00532). As to the kind of experiment: Inhibition of human recombinant CDKL1 at 500 nM in presence of ATP by radiometric assay relative to control.
Test [4] addresses Tyrosine-protein kinase receptor UFO (Homo sapiens) (UniProt P30530). Put plainly: Inhibition of human recombinant AXL at 500 nM related to control ULK1. In outline:
(§1)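 Panel of 327 recombinant human kinases, each assayed in vitro by radiometric activity assay in duplicate at a single inhibitor concentration per compound, chosen with reference to its ULK1 inhibition. Activity remaining was expressed as percent of vehicle control, and percent inhibition was calculated as 100 minus percent activity remaining.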

The target of test [5] is Ribosomal protein S6 kinase alpha-6 (Homo sapiens) (UniProt Q9UK32). As to the kind of experiment: Inhibition of human recombinant RSK4 at 500 nM in presence of ATP by radiometric assay relative to control.
The target of test [6] is T2, Serine/threonine-protein kinase 3 (Homo sapiens) (UniProt Q13188).
T2 sequence (whole entry): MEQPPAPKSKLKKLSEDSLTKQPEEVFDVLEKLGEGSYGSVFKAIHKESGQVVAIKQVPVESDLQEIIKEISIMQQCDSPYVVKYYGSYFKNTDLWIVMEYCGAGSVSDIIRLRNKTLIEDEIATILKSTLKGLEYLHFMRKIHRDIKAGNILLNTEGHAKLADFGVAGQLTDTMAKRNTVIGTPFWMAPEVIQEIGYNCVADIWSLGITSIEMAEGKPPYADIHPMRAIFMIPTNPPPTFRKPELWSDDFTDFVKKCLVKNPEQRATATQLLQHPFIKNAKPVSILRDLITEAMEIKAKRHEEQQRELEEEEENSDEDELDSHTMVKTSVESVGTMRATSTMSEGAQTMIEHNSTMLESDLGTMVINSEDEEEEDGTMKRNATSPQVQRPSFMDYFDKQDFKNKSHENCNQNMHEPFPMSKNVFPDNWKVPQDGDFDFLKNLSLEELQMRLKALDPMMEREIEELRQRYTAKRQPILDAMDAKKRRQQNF
Put plainly: Inhibition of human recombinant MST2 at 500 nM related to control ULK1.

In test [7] the target is SRSF protein kinase 2 (Homo sapiens) (UniProt P78362). Put plainly: Inhibition of human recombinant SRPK2 at 500 nM related to control ULK1.
Test [8] deals with Serine/threonine-protein kinase PAK 1 (Homo sapiens) (UniProt Q13153). As to the kind of experiment: Inhibition of human recombinant PAK1 at 15 nM in presence of ATP by radiometric assay relative to control.
For test [9], the target named is Mitogen-activated protein kinase kinase kinase 10 (Homo sapiens) (UniProt Q02779). As to the kind of experiment: Inhibition of human recombinant MLK2 at 15 nM in presence of ATP by radiometric assay relative to control.
The target of test [10] is Platelet-derived growth factor receptor alpha (Homo sapiens) (UniProt P16234). As to the kind of experiment: Inhibition of human recombinant PDGFRa at 15 nM related to control ULK1.
In test [11] the target is Protein-tyrosine kinase 6 (Homo sapiens) (UniProt Q13882). Put plainly: Inhibition of human recombinant BRK at 15 nM in presence of ATP by radiometric assay relative to control. Summed up:
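Part of a radiometric in vitro activity panel of 327 recombinant human kinases. Each kinase was tested in duplicate at one inhibitor concentration. Activity remaining was expressed as a percentage of the vehicle control, and percent inhibition was taken as 100 minus that value.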

Test [12] has as its target T3, Mitogen-activated protein kinase kinase kinase kinase 2 (Homo sapiens) (UniProt Q12851).
T3 sequence (whole entry): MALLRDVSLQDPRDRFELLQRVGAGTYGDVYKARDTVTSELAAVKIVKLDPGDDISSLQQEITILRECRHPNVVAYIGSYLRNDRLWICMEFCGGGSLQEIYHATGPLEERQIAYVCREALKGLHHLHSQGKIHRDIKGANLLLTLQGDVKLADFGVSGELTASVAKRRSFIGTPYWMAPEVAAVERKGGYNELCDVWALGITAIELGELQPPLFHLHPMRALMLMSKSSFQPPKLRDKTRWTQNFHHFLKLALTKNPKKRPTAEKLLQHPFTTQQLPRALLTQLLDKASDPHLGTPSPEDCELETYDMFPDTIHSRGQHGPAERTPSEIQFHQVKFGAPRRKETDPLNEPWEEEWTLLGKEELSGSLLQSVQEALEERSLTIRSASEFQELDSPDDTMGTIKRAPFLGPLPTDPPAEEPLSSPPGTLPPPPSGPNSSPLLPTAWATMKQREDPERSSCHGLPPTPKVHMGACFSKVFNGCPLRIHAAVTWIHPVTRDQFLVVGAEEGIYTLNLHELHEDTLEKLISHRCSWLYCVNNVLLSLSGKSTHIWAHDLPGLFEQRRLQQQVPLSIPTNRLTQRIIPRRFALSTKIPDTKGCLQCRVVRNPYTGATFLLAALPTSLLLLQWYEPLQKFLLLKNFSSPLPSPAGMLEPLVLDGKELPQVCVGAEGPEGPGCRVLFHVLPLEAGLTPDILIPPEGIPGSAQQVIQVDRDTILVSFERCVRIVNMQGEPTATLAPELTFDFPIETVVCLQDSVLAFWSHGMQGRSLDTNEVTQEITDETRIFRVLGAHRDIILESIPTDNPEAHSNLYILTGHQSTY
Put plainly: Inhibition of human recombinant GCK at 15 nM in presence of ATP by radiometric assay relative to control.

Test [13] has as its target Tyrosine-protein kinase receptor UFO (Homo sapiens) (UniProt P30530). As to the kind of experiment: Inhibition of human recombinant AXL at 15 nM in presence of ATP by radiometric assay relative to control. In outline: as §1

The term inhibition denotes the percentage by which the read-out fell short of the control.

Chain of Tyrosine-protein kinase receptor UFO (Homo sapiens) (P30530 whole entry): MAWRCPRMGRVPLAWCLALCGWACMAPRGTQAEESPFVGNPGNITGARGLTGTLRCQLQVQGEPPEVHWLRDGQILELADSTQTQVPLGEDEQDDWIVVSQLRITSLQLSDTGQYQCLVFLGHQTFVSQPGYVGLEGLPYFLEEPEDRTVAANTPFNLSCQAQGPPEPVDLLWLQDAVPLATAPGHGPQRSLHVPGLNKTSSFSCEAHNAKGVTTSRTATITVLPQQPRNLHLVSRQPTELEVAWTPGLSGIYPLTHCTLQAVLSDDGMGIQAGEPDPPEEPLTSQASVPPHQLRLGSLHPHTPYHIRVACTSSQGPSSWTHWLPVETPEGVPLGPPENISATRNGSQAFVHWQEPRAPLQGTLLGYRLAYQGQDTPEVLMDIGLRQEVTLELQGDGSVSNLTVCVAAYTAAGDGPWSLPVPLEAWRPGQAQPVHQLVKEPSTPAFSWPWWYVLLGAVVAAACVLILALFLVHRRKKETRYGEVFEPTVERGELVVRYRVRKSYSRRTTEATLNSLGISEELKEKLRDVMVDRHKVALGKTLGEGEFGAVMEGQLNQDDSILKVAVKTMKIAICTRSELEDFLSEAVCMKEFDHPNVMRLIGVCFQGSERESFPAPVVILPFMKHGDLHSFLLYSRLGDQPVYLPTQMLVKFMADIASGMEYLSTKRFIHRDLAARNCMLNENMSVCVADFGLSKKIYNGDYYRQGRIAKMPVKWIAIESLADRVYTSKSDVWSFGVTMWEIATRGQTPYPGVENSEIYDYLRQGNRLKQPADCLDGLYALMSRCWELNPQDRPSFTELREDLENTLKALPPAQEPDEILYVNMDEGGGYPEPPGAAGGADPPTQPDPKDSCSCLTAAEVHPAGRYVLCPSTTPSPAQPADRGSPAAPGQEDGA
Chain of Ribosomal protein S6 kinase alpha-6 (Homo sapiens) (Q9UK32 whole entry): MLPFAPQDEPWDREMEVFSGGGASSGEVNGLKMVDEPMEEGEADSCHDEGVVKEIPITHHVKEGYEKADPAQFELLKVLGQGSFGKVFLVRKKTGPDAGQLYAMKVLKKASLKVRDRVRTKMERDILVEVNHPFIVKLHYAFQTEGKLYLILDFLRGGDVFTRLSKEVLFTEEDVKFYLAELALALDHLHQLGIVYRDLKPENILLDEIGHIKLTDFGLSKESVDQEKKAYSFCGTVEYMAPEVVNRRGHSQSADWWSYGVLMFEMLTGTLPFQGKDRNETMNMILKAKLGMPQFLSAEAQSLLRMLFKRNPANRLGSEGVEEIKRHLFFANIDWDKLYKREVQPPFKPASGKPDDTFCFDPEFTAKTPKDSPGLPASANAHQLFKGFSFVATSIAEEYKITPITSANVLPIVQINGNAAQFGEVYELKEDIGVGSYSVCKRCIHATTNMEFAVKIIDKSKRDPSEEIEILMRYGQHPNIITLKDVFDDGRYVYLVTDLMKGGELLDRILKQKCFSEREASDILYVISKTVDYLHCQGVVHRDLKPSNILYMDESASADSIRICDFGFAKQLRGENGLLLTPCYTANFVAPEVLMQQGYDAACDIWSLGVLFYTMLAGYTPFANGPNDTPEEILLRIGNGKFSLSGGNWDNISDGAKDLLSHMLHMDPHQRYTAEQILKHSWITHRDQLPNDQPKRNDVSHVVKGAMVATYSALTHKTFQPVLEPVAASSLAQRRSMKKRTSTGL
Chain of Serine/threonine-protein kinase PAK 1 (Homo sapiens) (Q13153 whole entry, looked up): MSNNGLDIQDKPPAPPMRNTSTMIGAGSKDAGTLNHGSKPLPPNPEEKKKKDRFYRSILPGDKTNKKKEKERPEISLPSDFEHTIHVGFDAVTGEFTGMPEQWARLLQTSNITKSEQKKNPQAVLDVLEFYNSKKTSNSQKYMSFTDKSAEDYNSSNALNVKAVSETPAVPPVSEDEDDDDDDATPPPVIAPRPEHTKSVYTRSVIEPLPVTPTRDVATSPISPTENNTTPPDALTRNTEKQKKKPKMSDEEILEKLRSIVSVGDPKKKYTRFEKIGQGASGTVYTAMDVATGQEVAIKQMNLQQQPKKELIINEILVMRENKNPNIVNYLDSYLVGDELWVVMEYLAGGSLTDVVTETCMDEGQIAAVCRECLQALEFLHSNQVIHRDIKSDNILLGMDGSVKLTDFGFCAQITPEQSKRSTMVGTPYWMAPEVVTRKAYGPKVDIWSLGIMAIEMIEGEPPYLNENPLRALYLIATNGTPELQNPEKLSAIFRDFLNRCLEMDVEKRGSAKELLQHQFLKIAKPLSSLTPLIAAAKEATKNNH
Chain of Protein-tyrosine kinase 6 (Homo sapiens) (Q13882 whole entry, looked up): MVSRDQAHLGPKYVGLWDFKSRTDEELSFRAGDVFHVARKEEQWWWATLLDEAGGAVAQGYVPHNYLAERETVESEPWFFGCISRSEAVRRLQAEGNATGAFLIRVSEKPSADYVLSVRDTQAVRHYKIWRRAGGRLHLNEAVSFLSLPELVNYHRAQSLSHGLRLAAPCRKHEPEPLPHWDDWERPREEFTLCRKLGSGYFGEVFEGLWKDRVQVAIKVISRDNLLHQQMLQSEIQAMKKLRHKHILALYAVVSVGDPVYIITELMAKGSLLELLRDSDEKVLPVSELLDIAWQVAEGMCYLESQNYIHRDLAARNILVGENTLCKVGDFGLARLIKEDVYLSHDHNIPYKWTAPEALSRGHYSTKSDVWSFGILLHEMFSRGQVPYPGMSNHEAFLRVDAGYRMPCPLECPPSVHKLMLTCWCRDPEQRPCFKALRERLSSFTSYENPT
Chain of SRSF protein kinase 2 (Homo sapiens) (P78362 whole entry, looked up): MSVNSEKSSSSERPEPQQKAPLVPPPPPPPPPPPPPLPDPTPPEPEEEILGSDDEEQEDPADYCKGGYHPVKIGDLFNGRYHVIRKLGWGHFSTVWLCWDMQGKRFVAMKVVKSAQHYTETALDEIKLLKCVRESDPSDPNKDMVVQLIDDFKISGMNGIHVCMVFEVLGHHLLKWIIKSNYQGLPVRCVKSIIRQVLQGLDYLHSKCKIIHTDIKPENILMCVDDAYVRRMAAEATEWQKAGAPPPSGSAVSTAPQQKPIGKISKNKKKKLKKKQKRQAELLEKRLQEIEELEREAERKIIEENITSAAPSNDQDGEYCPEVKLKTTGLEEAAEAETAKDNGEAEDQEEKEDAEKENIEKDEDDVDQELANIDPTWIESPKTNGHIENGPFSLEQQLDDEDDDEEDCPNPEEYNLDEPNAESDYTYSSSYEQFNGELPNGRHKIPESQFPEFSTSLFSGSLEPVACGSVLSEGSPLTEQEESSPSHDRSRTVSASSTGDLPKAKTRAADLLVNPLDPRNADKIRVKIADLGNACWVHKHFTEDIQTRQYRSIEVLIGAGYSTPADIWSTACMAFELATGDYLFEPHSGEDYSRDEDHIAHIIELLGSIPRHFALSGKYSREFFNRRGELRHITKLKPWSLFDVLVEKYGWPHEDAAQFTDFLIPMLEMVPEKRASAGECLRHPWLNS
Chain of Cyclin-dependent kinase-like 1 (Homo sapiens) (Q00532 whole entry): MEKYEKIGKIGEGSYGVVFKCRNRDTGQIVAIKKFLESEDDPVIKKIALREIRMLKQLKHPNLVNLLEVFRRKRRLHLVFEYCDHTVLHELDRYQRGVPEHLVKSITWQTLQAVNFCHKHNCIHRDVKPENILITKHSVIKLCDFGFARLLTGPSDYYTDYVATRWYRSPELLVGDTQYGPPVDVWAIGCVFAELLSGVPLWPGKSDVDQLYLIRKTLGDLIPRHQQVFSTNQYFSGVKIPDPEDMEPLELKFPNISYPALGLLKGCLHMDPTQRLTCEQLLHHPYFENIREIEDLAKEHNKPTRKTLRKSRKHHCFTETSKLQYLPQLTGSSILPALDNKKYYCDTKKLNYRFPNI
Chain of Platelet-derived growth factor receptor alpha (Homo sapiens) (P16234 whole entry): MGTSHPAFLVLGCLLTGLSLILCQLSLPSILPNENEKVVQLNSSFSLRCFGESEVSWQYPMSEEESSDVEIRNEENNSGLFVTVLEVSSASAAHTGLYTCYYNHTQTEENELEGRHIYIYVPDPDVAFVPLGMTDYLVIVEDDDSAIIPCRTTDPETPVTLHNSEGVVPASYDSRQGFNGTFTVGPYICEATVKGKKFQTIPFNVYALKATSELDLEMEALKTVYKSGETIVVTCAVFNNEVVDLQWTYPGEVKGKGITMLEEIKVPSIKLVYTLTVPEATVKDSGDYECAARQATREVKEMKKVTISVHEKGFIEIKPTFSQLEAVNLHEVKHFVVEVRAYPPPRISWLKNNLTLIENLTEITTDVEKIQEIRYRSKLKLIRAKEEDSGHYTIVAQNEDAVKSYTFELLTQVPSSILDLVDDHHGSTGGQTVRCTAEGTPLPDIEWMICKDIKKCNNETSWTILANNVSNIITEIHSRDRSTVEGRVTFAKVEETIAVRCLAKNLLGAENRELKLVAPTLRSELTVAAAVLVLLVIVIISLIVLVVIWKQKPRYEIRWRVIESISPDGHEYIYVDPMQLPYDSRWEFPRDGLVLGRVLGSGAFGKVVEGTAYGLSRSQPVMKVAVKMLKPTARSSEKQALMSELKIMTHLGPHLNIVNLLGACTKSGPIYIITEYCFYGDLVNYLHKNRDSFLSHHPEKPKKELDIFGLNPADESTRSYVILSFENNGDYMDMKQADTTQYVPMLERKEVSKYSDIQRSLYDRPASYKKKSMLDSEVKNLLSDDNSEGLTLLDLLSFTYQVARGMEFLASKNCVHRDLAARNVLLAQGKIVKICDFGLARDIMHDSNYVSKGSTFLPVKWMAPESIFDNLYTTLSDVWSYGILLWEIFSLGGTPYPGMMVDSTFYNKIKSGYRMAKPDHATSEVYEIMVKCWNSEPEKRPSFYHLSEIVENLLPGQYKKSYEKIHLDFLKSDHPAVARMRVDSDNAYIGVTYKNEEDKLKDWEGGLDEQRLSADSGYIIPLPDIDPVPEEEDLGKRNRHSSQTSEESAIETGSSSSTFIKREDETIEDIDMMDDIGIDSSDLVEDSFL

With `O=C(N[C@@H](C1CC1)C(F)(F)F)c1cc(-c2cnn3cc(-c4ccc(F)cc4)cnc23)cs1`, the inhibition in test [1] was determined as 0%.
As for `CNC(=O)c1ccccc1Oc1nc(Nc2cc(OC)c(OC)c(OC)c2)ncc1Br`, the inhibition in test [2] is 6%; in test [3] it was 0%; in test [5], 33%. Besides, the fold change (FC) was 0.07 in test [4], 0 in test [6] and 0.07 in [7].
`CC(C)[C@H](NC(=O)c1cc(-c2cnn3cc(-c4ccc(OCCN5CCCCC5)cc4)cnc23)cs1)C(F)(F)F`: the inhibition in test [8] is 0%; in [9], 12%; in [11] it was 8%; in test [12], 34%; in test [13], 11%. For the same compound, the fold change (FC) in test [10] is 0.06.
